# Tests used:
# [1] = organism: Mus musculus; test: Activation of UTRN promoter in mouse H2K cells assessed as upregulation of UTRN production after 48 hrs by luciferase reporter linked assay; assay type: functional, cell-based; details: Mus musculus, H2K, 48 h
# Outline: (§1)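 H2K myoblasts stably carrying a utrophin (UTRN) promoter–luciferase reporter were plated 24 h before dosing and exposed to compound for 48 h. Luciferase was read by luminescence (Steady-Glo). The primary screen was at 10 μM and the secondary at six concentrations for EC50, both in triplicate. Non-EC50 values are % of the reference upregulator's maximum, given with the concentration at maximum.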
# [2] = Half life in human liver microsomes; assay type: ADME, Microsome
# [3] = test system: Mus musculus; test: AUC in CD1 mouse at 10 mg/kg, ip; assay type: ADME, organism-based, Plasma; set-up: dose 10 mg/kg, route intraperitoneal; details: in vivo
# Outline: (§2)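 Male CD1 mice were dosed i.p. at 10 mg/kg in 95% PBS containing 0.1% Tween 20 and 5% DMSO. Plasma was sampled at 5–360 or 5–480 min. AUC is in μg.min/mL. Half-life was not calculated where the log concentration–time plot lacked a linear region of at least three points.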
# [4] = test system: Mus musculus; test: Cmax in CD1 mouse at 10 mg/kg, ip; assay type: ADME, organism-based; set-up: dose 10 mg/kg, route intraperitoneal; details: in vivo; outline: as §2
# [5] = Aqueous solubility of the compound by turbidimetry; assay type: physicochemical; details: buffer
# Outline: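 Turbidimetric aqueous solubility, reported as the final test compound concentration.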
# [6] = Half life in mouse liver microsomes; assay type: ADME, Microsome
# [7] = test system: Mus musculus; test: Tmax in CD1 mouse at 10 mg/kg, ip; assay type: ADME, organism-based; set-up: dose 10 mg/kg, route intraperitoneal; details: in vivo; outline: as §2
# [8] = test system: Mus musculus; test: Half life in CD1 mouse at 10 mg/kg, ip; assay type: ADME, organism-based; set-up: dose 10 mg/kg, route intraperitoneal; details: in vivo; outline: as §2
# [9] = organism: Mus musculus; test: Activation of UTRN promoter in mouse H2K cells assessed as upregulation of UTRN production at 10 uM after 48 hrs by luciferase reporter linked assay; assay type: functional; outline: as §1
# [10] = organism: Mus musculus; test: Activation of UTRN promoter in mouse H2K cells assessed as upregulation of UTRN production at 30 uM after 48 hrs by luciferase reporter linked assay; assay type: functional; outline: as §1
# [11] = organism: Mus musculus; test: Activation of UTRN promoter in mouse H2K cells assessed as upregulation of UTRN production at 10 uM after 72 hrs by RT-PCR analysis; assay type: functional
# Outline: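 H2K cells were seeded at 25000 per well, left 24 h, then dosed for 72 h in 1% DMSO final. Total RNA was extracted and reverse transcribed. qPCR used an amplicon spanning the UTRN exon 3–4 boundary, with β-actin as the endogenous control, and was quantified by ΔΔCT. Values are % UTRN relative to DMSO control (=100), with P value.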
# [12] = organism: Mus musculus; test: Activation of UTRN promoter in mouse H2K cells assessed as upregulation of UTRN production at 3 uM after 48 hrs by luciferase reporter linked assay; assay type: functional; outline: as §1
compound,measurement,setting,value
CCCC(=O)Nc1ccc2oc(-c3ccc(Cl)cc3)nc2c1,EC50,[1],3.5 µM
CCS(=O)(=O)c1ccc2oc(-c3ccc(Cl)cc3)nc2c1,half-life,[2],69 min
same,AUC,[3],9.65 µg·h/mL
same,Cmax,[4],5.65 µg/mL
same,solubility kinetic,[5],10 µM
same,half-life,[6],30.6 min
same,EC50,[1],5 µM
same,Tmax,[7],5 min
same,t1/2,[8],131 min
CCS(=O)(=O)c1ccc2oc(-c3cccc(Oc4ccccc4)c3)nc2c1,EC50,[1],> 30 µM
CCS(=O)(=O)c1ccc2oc(-c3ccc4c(c3)CCC4)nc2c1,half-life,[2],20 min
same,EC50,[1],2.3 µM
CCS(=O)(=O)c1ccc2oc(C3CCc4ccccc4C3)nc2c1 (centres undefined),Activity,[9],32%
CCS(=O)(=O)c1ccc2oc(-c3ccccc3)nc2c1,solubility kinetic,[5],100 µM
same,Activity,[9],69%
CCS(=O)(=O)c1ccc2oc(-c3ccccc3Cl)nc2c1,Activity,[10],62%
CC(C)C(=O)Nc1ccc2nc(-c3ccc(Cl)c(Cl)c3)oc2c1,Activity,[11],111.5%
same,EC50,[1],4 µM
CCS(=O)(=O)c1ccc2oc(-c3cccs3)nc2c1,Activity,[10],29%
CS(=O)(=O)c1ccc2oc(-c3ccc4ccccc4c3)nc2c1,half-life,[6],33.4 min
same,Activity,[12],95%
CCS(=O)(=O)c1ccc2oc(-c3ccc4ncccc4c3)nc2c1,EC50,[1],1.9 µM
CCS(=O)(=O)c1ccc2oc(C3CCCCC3)nc2c1,Activity,[9],25%
CC(C)C(=O)Nc1ccc2oc(-c3ccc(Cl)cc3)nc2c1,half-life,[2],286 min
same,AUC,[3],3.82 µg·h/mL
same,Cmax,[4],2.807 µg/mL
same,solubility kinetic,[5],3 µM
same,half-life,[6],19.3 min
same,EC50,[1],0.4 µM
same,Tmax,[7],15 min
same,t1/2,[8],136 min
CCC(=O)c1ccc2oc(-c3ccc(Cl)cc3)nc2c1,half-life,[6],13 min
same,EC50,[1],0.9 µM
CCS(=O)(=O)c1ccc2oc(Cc3ccc4ccccc4c3)nc2c1,EC50,[1],> 30 µM
O=C(Nc1ccc2oc(-c3ccc(Cl)cc3)nc2c1)c1ccccc1,EC50,[1],> 30 µM
CCS(=O)(=O)c1ccc2nc(-c3ccc(Cl)c(Cl)c3)oc2c1,EC50,[1],10.6 µM
CCCCC(=O)Nc1ccc2oc(-c3ccccc3)nc2c1,Activity,[9],69%
CCS(=O)(=O)c1ccc2oc(-c3ccc(Cl)c(Cl)c3)nc2c1,half-life,[2],105 min
same,Activity,[11],138.3%
same,solubility kinetic,[5],3 µM
same,half-life,[6],101 min
same,EC50,[1],3 µM
CCS(=O)(=O)c1ccc2oc(-c3cccc(Cl)c3F)nc2c1,EC50,[1],> 10 µM
Nc1ccc(-c2nc3cc(N)ccc3o2)c(O)c1,EC50,[1],3.5 µM
CCS(=O)(=O)c1ccc2oc(-c3ccc4c(c3)CCCC4)nc2c1,Activity,[9],51%
O=C(Cc1ccccc1)Nc1ccc2oc(-c3ccc(Cl)cc3)nc2c1,EC50,[1],5 µM
CCS(=O)(=O)c1ccc2oc(-c3ccco3)nc2c1,EC50,[1],> 30 µM
CCS(=O)(=O)c1ccc2oc(-c3ccc4c(c3)OCO4)nc2c1,EC50,[1],4.2 µM
CC(C)C(=O)Nc1ccc2oc(-c3ccccc3Cl)nc2c1,EC50,[1],1.1 µM
CC(C)C(=O)Nc1ccc2oc(-c3ccc(Cl)cc3Cl)nc2c1,Activity,[9],53%
CC(C)NC(=O)c1ccc2oc(-c3ccc(Cl)cc3)nc2c1,EC50,[1],> 30 µM
CCS(=O)(=O)c1ccc2oc(-c3cc4ccccc4cn3)nc2c1,Activity,[9],63%
CC(C)C(=O)Nc1ccc2oc(-c3ccccc3)nc2c1,EC50,[1],0.8 µM
CCS(=O)(=O)c1ccc2oc(-c3ccc(-c4ccccc4)cc3)nc2c1,EC50,[1],> 30 µM
CCCS(=O)(=O)c1ccc2oc(-c3ccc(Cl)cc3)nc2c1,EC50,[1],> 30 µM
CCS(=O)(=O)c1ccc2oc(/C=C/c3ccccc3)nc2c1,Activity,[9],53%
CC(C)C(=O)Nc1ccc2oc(-c3cccc(Cl)c3)nc2c1,EC50,[1],4.5 µM
CC(C)C(=O)N(C)c1ccc2oc(-c3ccc(Cl)cc3)nc2c1,EC50,[1],> 30 µM
CCS(=O)(=O)c1ccc2oc(-c3cnc4ccccc4c3)nc2c1,EC50,[1],> 30 µM
CCS(=O)(=O)c1ccc2oc(-c3ccc4ccccc4n3)nc2c1,Activity,[12],59%
CCS(=O)(=O)c1ccc2oc(-c3ccc4nccnc4c3)nc2c1,EC50,[1],> 30 µM
CC(C)S(=O)(=O)c1ccc2oc(-c3ccc(Cl)c(Cl)c3)nc2c1,Activity,[9],45%
CCS(=O)(=O)c1ccc2oc(-c3ccc4occc4c3)nc2c1,Activity,[9],73%
CCS(=O)(=O)c1ccc2oc(-c3ccc4[nH]ccc4c3)nc2c1,Activity,[9],81%

# Reference: ChEMBL document CHEMBL1772981, “Discovery of 2-arylbenzoxazoles as upregulators of utrophin production for the treatment of Duchenne muscular dystrophy” (J Med Chem, 2011)
